# Experimental data as given in ChEMBL document CHEMBL3407466, “Discovery of an oral respiratory syncytial virus (RSV) fusion inhibitor (GS-5806) and clinical proof of concept in a human RSV challenge study” (J Med Chem, 2015).
# Key:
# [1] = Lipophilicity, log D of the compound by chromatography; type: physicochemical
# [2] = Oral bioavailability in Sprague-Dawley rat at 4 mg/kg; type: ADME, organism-based; settings: in vivo
# Summary of the method: (§1)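 IV parameters were taken from a 1 mg/kg dose given as a 30 min infusion.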
# Plasma [3] = experiment: Drug uptake in dog lung relative to plasma level; type: ADME, Canis lupus familiaris
# [4] = Ratio of AUC (0 to 12 hrs) in epithelial lining fluid to AUC (0 to 12 hrs) in plasma of Sprague-Dawley rat at 1 mg/kg, iv; type: ADME, organism-based; parameters: dose 1 mg/kg, route intravenous
# [5] = Clearance in cynomolgus monkey at 1 mg/kg, iv administered as infusion over 30 mins; type: ADME, organism-based, Macaca fascicularis; parameters: dose 1 mg/kg, route intravenous; settings: in vivo
# [6] = Terminal half life in po dosed human; type: ADME, organism-based; settings: in vivo, read-out: beta t1/2 (converted)
# [7] = Volume of distribution at steady state in beagle dog; type: ADME, organism-based, Canis lupus familiaris; settings: in vivo, read-out: Vdss
# [8] = Oral bioavailability in cynomolgus monkey at 4 mg/kg; type: ADME, organism-based, Macaca fascicularis; settings: in vivo
# [9] = Terminal half life in po dosed Sprague-Dawley rat; type: ADME, organism-based; settings: in vivo, read-out: beta t1/2 (converted)
# [10] = Drug uptake in bovine lung relative to plasma level; type: ADME, Bos taurus; settings: cattle
# Lung = experiment: Drug uptake in lung tissue of Sprague-Dawley rat at 1 mg/kg, iv relative to plasma level; type: ADME, organism-based; parameters: dose 1 mg/kg, route intravenous; settings: in vivo
# [11] = Ratio of AUC (0 to 12 hrs) in lung to AUC (0 to 12 hrs) in plasma of Sprague-Dawley rat at 1 mg/kg, iv; type: ADME, organism-based; parameters: dose 1 mg/kg, route intravenous
# Plasma [12] = experiment: Drug uptake in epithelial lining fluid of Sprague-Dawley rat at 1 mg/kg, iv relative to plasma level; type: ADME, organism-based; parameters: dose 1 mg/kg, route intravenous; settings: in vivo
# [13] = Terminal half life in po dosed beagle dog; type: ADME, organism-based, Canis lupus familiaris; settings: in vivo, read-out: beta t1/2 (converted)
# [14] = Oral bioavailability in beagle dog at 4 mg/kg; type: ADME, organism-based, Canis lupus familiaris; settings: in vivo
# [15] = Volume of distribution at steady state in cynomolgus monkey; type: ADME, organism-based, Macaca fascicularis; settings: in vivo, read-out: Vdss
# [16] = Terminal half life in po dosed cynomolgus monkey; type: ADME, organism-based, Macaca fascicularis; settings: in vivo, read-out: beta t1/2 (converted)
# [17] = Volume of distribution at steady state in Sprague-Dawley rat; type: ADME, organism-based; settings: in vivo, read-out: Vdss
# [18] = Clearance in Sprague-Dawley rat at 1 mg/kg, iv administered as infusion over 30 mins; type: ADME, organism-based; parameters: dose 1 mg/kg, route intravenous; settings: in vivo; summary of the method: as §1
# [19] = Clearance in beagle dog at 1 mg/kg, iv administered as infusion over 30 mins; type: ADME, organism-based, Canis lupus familiaris; parameters: dose 1 mg/kg, route intravenous; settings: in vivo
Structure (SMILES),chromatographic logD [1],further results
Cc1cn2nc([C@@H]3CCCCN3C(=O)c3cc(Cl)ccc3NS(C)(=O)=O)cc2nc1N1CCCC1,4.4,
Cc1[nH]c2cc([C@@H]3CCCCN3C(=O)c3ccccc3O)nn2c(=O)c1C,1.1,
Cc1ccc(NS(C)(=O)=O)c(C(=O)N2CCCC[C@H]2c2cc3nc(C4CC4)cc(C)n3n2)c1,3.5,bioavailability [2]: 42%
Cc1[nH]c2cc([C@@H]3CCCCN3C(=O)c3ccccc3NS(C)(=O)=O)nn2c(=O)c1C,1.3,bioavailability [2]: 1.5%
Cc1[nH]c2cc([C@@H]3CCCCN3C(=O)c3ccccc3NS(=O)(=O)C3CC3)nn2c(=O)c1C,1.6,
Cc1[nH]c2cc([C@@H]3CCCCN3C(=O)c3cc(F)ccc3NS(C)(=O)=O)nn2c(=O)c1C,1.4,
Cc1ccc(NS(C)(=O)=O)c(C(=O)N2CCCC[C@H]2c2cc3nc(C)c(C)cn3n2)c1,3.1,bioavailability [2]: 86%
CC(=O)Nc1ccccc1C(=O)N1CCCC[C@H]1c1cc2[nH]c(C)c(C)c(=O)n2n1,0.88,
Cc1[nH]c2cc([C@@H]3CCCCN3C(=O)c3cccc(F)c3NS(C)(=O)=O)nn2c(=O)c1C,1.3,
CNc1c(C)c(C)nc2cc([C@@H]3CCCCN3C(=O)c3cc(C)ccc3NS(C)(=O)=O)nn12,2.8,
Cc1cn2nc([C@@H]3CCCCN3C(=O)c3cc(Cl)ccc3NS(C)(=O)=O)cc2nc1N1CC[C@H](C#N)C1,3.6,
Cc1ccc(NS(C)(=O)=O)c(C(=O)N2CCCC[C@H]2c2cc3nc(C4CC4)c(C)cn3n2)c1,4.1,
Cc1ccc(NS(C)(=O)=O)c(C(=O)N2CCCC[C@H]2c2cc3nc(C)c(C)c(C)n3n2)c1,3.1,bioavailability [2]: 26%
Cc1cn2nc([C@@H]3CCCCN3C(=O)c3cc(Cl)ccc3NS(C)(=O)=O)cc2nc1N1CC[C@H](O)C1,2.9,
Cc1cn2nc([C@@H]3CCCCN3C(=O)c3cc(Cl)ccc3NS(C)(=O)=O)cc2nc1N1CC[C@@H](N)C1,2,
Cc1cn2nc([C@@H]3CCCCN3C(=O)c3cc(Cl)ccc3NS(C)(=O)=O)cc2nc1N1CC(N)C1,2.1,bioavailability [2]: 67%
Cc1[nH]c2cc([C@@H]3CCCCN3C(=O)c3cc(Br)ccc3NS(C)(=O)=O)nn2c(=O)c1C,2,
Cc1nc2cc([C@@H]3CCCCN3C(=O)c3ccccc3NS(C)(=O)=O)nn2c(C)c1C,2.7,
Cc1ccc(NS(C)(=O)=O)c(C(=O)N2CCCC[C@H]2c2cc3nc(C4CC4)ccn3n2)c1,3.7,
Cc1[nH]c2cc([C@@H]3CCCCN3C(=O)c3ccccc3)nn2c(=O)c1C,1.4,
Cc1[nH]c2cc([C@@H]3CCCCN3C(=O)c3ccc(F)cc3NS(C)(=O)=O)nn2c(=O)c1C,1.5,
Cc1[nH]c2cc([C@@H]3CCCCN3C(=O)c3ccccc3N)nn2c(=O)c1C,1.4,
Cc1[nH]c2cc([C@@H]3CCCCN3C(=O)c3cc(Cl)ccc3NS(C)(=O)=O)nn2c(=O)c1C,1.9,
Cc1[nH]c2cc([C@@H]3CCCCN3C(=O)c3ccccc3N(C)S(C)(=O)=O)nn2c(=O)c1C,1.1,
Cc1ccc(NS(C)(=O)=O)c(C(=O)N2CCCC[C@H]2c2cc3[nH]c(C)c(C)c(=O)n3n2)c1,1.7,
Cc1cn2nc([C@@H]3CCCCN3C(=O)c3cc(Cl)ccc3NS(C)(=O)=O)cc2nc1N1CC[C@@H](C#N)C1,3.7,
Cc1cn2nc([C@@H]3CCCCN3C(=O)c3cc(Cl)ccc3NS(C)(=O)=O)cc2nc1N1CC(O)C1,2.7,bioavailability [2]: 42%

# Now from value to compound, other results behind:
chromatographic logD [1],Structure (SMILES),further results
2.6,CNc1c(C)c(C)nc2cc([C@@H]3CCCCN3C(=O)c3ccccc3NS(C)(=O)=O)nn12,
3.8,Cc1cn2nc([C@@H]3CCCCN3C(=O)c3cc(Cl)ccc3NS(C)(=O)=O)cc2nc1N1CCC1,
4.2,Cc1cn2nc([C@@H]3CCCCN3C(=O)c3cc(Cl)ccc3NS(C)(=O)=O)cc2nc1N1CCC(F)(F)C1,
3.7,Cc1cn2nc([C@@H]3CCCCN3C(=O)c3cc(Cl)ccc3NS(C)(=O)=O)cc2nc1N1CC(F)C1,
1.9,Cc1[nH]c2cc([C@@H]3CCCCN3C(=O)c3cc(C(F)(F)F)ccc3NS(C)(=O)=O)nn2c(=O)c1C,
3,Cc1cn2nc([C@@H]3CCCCN3C(=O)c3ccccc3NS(C)(=O)=O)cc2nc1C,bioavailability [2]: 18%
3.3,Cc1cn2nc([C@@H]3CCCCN3C(=O)c3cc(Cl)ccc3NS(C)(=O)=O)cc2nc1N1CC(C#N)C1,
2.8,Cc1cn2nc([C@@H]3CCCCN3C(=O)c3cc(Cl)ccc3NS(C)(=O)=O)cc2nc1N1CC[C@@H](O)C1,bioavailability [2]: 71%
2.6,Cc1[nH]c2cc([C@@H]3CCCCN3C(=O)c3cc(-c4ccccc4)ccc3NS(C)(=O)=O)nn2c(=O)c1C,
1.8,Cc1[nH]c2cc([C@@H]3CCCCN3C(=O)c3c(Cl)cccc3NS(C)(=O)=O)nn2c(=O)c1C,
2.7,Cc1ccc(NS(C)(=O)=O)c(C(=O)N2CCCC[C@H]2c2cc3nc(C)cc(C)n3n2)c1,
1.3,COC(=O)Nc1ccccc1C(=O)N1CCCC[C@H]1c1cc2[nH]c(C)c(C)c(=O)n2n1,
2,Cc1cn2nc([C@@H]3CCCCN3C(=O)c3cc(Cl)ccc3NS(C)(=O)=O)cc2nc1N1CC[C@H](N)C1 [PRESATOVIR],Drug uptake (Plasma [3]): Active; Kp [4]: 10; clearance [5]: 6 mL/min/kg; half-life [6]: 35 h; Vd [7]: 2.91 L/kg; bioavailability [8]: 60%; half-life [9]: 3.4 h; Drug uptake [10]: Active; Drug uptake (Lung): Not Active; Kp [11]: 26; Drug uptake (Plasma [12]): Not Active; half-life [13]: 8.9 h; bioavailability [14]: 130%; Vd [15]: 4.95 L/kg; half-life [16]: 10 h; bioavailability [2]: 46%; Vd [17]: 9.75 L/kg; clearance [18]: 32.2 mL/min/kg; clearance [19]: 3.83 mL/min/kg
